# From PubChem
# This is a sample that favours compounds with a hit; in the whole collection about 4% have one here.
# TAAR1 agonist – agonists of human TAAR1; activation, % at 3 µM; 360,000 compounds, 0.99% hits; Q96RJ0; CHO RD-HGA16 TAAR1, Fluo-8 calcium fluorescence; vehicle wells 0%, saturating PEA agonist 100%;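 active means activation above the mean activation of all test compounds in the run plus 3 SD, cut at about 38% in these data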
#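 System: CHO-derived RD-HGA16 cells with stable Gα16 and human TAAR1 / Times: 17-24 h plating, Fluo-8 75 min 37 °C, 30 min RT / Technique: calcium-sensitive Fluo-8 signal, excitation 470-495, emission 515-575 nm / Measure: % activation relative to PEA EC100 response / Benchmarks: DMSO and PEA EC100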
# NTR1 agonist – NTR1 (human) agonism | P30989 | NTR1-U2OS beta-arrestin-GFP spot imaging, agonist mode | 330,000 compounds, 0.17% hits | activation, % at 20 µM;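 active means activation at or above 40% of the spot to cytoplasm intensity ratio, with at least 20 cells analyzed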;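 further: 0% = DMSO without peptide and 100% = 100 nM NTR1 peptide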
# Target sequence (P30989 whole entry, looked up): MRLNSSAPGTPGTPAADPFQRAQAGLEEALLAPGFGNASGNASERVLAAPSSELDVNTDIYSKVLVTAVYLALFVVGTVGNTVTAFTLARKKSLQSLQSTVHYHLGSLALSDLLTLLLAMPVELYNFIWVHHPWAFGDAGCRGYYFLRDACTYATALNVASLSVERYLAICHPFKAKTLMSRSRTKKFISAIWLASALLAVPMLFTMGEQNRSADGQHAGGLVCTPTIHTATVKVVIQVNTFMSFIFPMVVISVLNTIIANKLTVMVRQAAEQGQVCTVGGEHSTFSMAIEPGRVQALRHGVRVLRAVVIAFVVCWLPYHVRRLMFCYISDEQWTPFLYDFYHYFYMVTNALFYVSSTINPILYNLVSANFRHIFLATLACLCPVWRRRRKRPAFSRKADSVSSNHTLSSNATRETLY
# OX1R antag-1 – antagonists of human orexin 1 receptor (OX1R); O43613; OX1R-expressing cells, FRET antagonist read-out; inhibition, % at 6.6 µM; 330,000 compounds, 1.8% hits; AID 485270; in the data active means inhibition mostly above about 38%, no sharp cut-off; inactive means mostly below about 40%;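 further: 0% = agonist challenge alone and 100% = reference antagonist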
# TAAR1 antag – antagonists of human TAAR1; Q96RJ0; CHO RD-HGA16 TAAR1, Fluo-8 calcium fluorescence, antagonist; inhibition, % at 3 µM; 360,000 compounds, 1.5% hits; AID 624466;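 active means inhibition above a per-plate cutoff, the mean inhibition of test compounds on that plate plus 3 SD, cut at about 49% in these data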;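 further: 0% = DMSO plus EC80 beta-PEA response and 100% = DMSO alone without agonist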
#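 Assay system: RD-HGA16 CHO cells with stable hTAAR1 and Gα16 / Reagent: EC80 β-phenethylamine stimulus / Doses: 3 µM, single point / Timing: dye loading 75 min at 37 °C, then 30 min room temperature / Measured by: Fluo-8 intracellular calcium dye fluorescence, real-time kinetic reads / Controls: vehicle wells and EC80 agonist wells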
# OX1R antag-2 – blocks the human orexin 1 receptor. O43613. CHO/OX1R cells, Fluo-8 calcium fluorescence, orexin A. inhibition, % at 5 µM. 330,000 compounds, 0.43% hits. AID 434989;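 active means inhibition above its plate's threshold, mean inhibition of all tested compounds on the plate plus 3 SD, cut at about 37% in these data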;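 further: 0% = orexin A challenge wells and 100% = SB-334867-A antagonist wells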
# CHO parental Ca – counter-screen: ATP calcium response change in parental CHO cells; parental CHO-K1, ATP-induced calcium, Fluo-8 fluorescence; inhibition, % at 5.6 µM; 330,000 compounds, 0.63% hits; AID 463079;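 active means inhibition above that plate's mean sample inhibition plus 3 SD, cut at about 26% in these data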;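 further: 0% = ATP-challenged DMSO wells and 100% = DMSO wells without ATP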
#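 Assay system: parental CHO cells; Read-out basis: percent inhibition of ATP-evoked calcium rise, normalized to controls; Benchmarks: ATP and no-ATP DMSO wells; Compound dosing: single nominal dose of 5.6 µM per compound; Signal: Fluo-8 calcium dye fluorescence; Also added: ATP as calcium-mobilizing challenge; Repeats: singlicate.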
# TAAR1 ag conf – confirmation of human TAAR1 agonists; activation, % at 3 µM; shares compounds with TAAR1 agonist; CHO RD-HGA16 TAAR1, Fluo-8 calcium fluorescence; scaled: DMSO 0%, maximal phenethylamine 100%; 2,400 compounds, 82% hits; AID 651783;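 active means activation above a cutoff set at the run's mean compound activation plus 3 SD, cut at about 39% in these data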
# Ga16 ag counter – nonselective agonist in parental cells, TAAR1 agonist counter-screen; shares compounds with TAAR1 agonist; CHO-Ga16 parental, Fluo-8 calcium fluorescence; normalized to maximal ATP response, DMSO zero; activation, % at 3 µM; 2,400 compounds, 50% hits; AID 651787;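 active means activation above the run cutoff, the mean activation over all tested wells plus 3 SD, cut at about 12% in these data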;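 further: 0% = DMSO wells and 100% = maximal ATP response on the peak over basal ratio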
# TAAR1 desens – TAAR1 response desensitization, agonist counter-screen | shares compounds with TAAR1 agonist | CHO RD-HGA16 hTAAR1, Fluo-8 calcium, beta-PEA response inhibition | inhibition, % at 3 µM | 2,400 compounds, 46% hits | AID 651951;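 active means inhibition above the run cutoff, the mean inhibition of all test compounds plus 3 SD, cut at about 49% in these data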;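 further: beta-PEA stimulus applied at its EC80; loss of beta-PEA calcium signal after compound pretreatment read as receptor desensitization; 0% = DMSO with beta-PEA at EC80 and 100% = DMSO alone without agonist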
# Ga16 antag count – nonselective Ga16 antagonist in TAAR1 agonist counter-screen; shares compounds with TAAR1 agonist; CHO-Ga16 ATP-induced calcium, Fluo-8 fluorescence; inhibition, % at 3 µM; 2,400 compounds, 39% hits; AID 651952;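 active means inhibition above the plate's mean compound inhibition plus 3 SD, computed per plate, cut at about 22% in these data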;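 further: 0% = EC80 ATP with DMSO and 100% = DMSO wells without ATP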
# Active calls of the source: *; . = no result given.
SMILES,TAAR1 agonist,NTR1 agonist,OX1R antag-1,TAAR1 antag,OX1R antag-2,CHO parental Ca,TAAR1 ag conf,Ga16 ag counter,TAAR1 desens,Ga16 antag count
O=C1NC(=O)N(Cc2ccccc2F)C1=O,0,0,0,2,-6,1,.,.,.,.
COc1ccccc1CCNC(=O)CC1C(=O)NCCN1CCCc1ccccc1 (stereo unspecified),74*,0,25,17,-33,-24,71*,2,43,11
COc1ccc(/C=C(/NC(=O)c2ccco2)C(=O)Nc2ccc(C(=O)O)cc2)cc1,-1,1,14,-5,-1,-8,.,.,.,.
CCCNC(=O)c1ccc(N2CCC3(CC2)CC(c2cccc(Br)c2)=NO3)c(NC(=O)c2cccc(C)c2)c1,0,1,22,-5,-37,-15,.,.,.,.
Cc1cc(C)n(-c2nc3ccccc3nc2NCCc2ccccc2)n1,61*,1,8,-8,-10,-12,36,1,3,3
CCCc1c(C(=O)N/N=C/c2cccs2)nnn1-c1nonc1N,65*,0,16,-14,-7,-3,27,19*,4,15
COC(=O)C1=C(C)N(Cc2cccc(C(F)(F)F)c2)C(=NCc2ccc3c(c2)OCO3)NC1c1ccc(F)cc1 (stereo unspecified),48*,.,.,50*,.,.,35,15*,44,36*
Cc1ccc(N(CCC#N)C(=O)COC(=O)c2cc(C)oc2C)cc1,5,0,8,-25,-17,-6,.,.,.,.
CCC1(CC)NC(=O)N(CC(=O)NC(=O)NCc2ccccc2)C1=O,0,1,-1,-8,-18,-19,.,.,.,.
S=C(SCc1c(Cl)cccc1Cl)N1CCSCC1,0,.,.,-22,.,.,.,.,.,.
Cc1cccc(CN2CCc3c(OCC(=O)N4CCCc5ccccc54)cccc3C2=O)c1,9,13,29,47,-13,-30,.,.,.,.
CCN(CC(=O)Nc1ccc(Br)cc1)CC(=O)Nc1cc(C)on1,7,0,.,-15,.,.,.,.,.,.
CCCc1cnc(Nc2nc(C(N)Cc3ccc(OC)cc3)cs2)nc1 (stereo unspecified),48*,.,.,16,.,.,47*,18*,10,13
Cc1ccc(N(C)c2nc(N)nc(N)c2N=O)cc1,59*,.,.,24,.,.,53*,65*,35,37*
CCCCN(CCCC)c1ccc(C(=O)c2ccccc2C(=O)O)c(O)c1,107*,3,18,92*,78*,94*,38*,39*,64*,57*
COC(=O)c1ccc(NC(=O)CN2CCN(S(=O)(=O)c3ccc(Br)cc3)CC2)cc1,3,1,5,17,-21,3,.,.,.,.
CCOc1cc(CNCCc2ccc(S(N)(=O)=O)cc2)ccc1OCc1ccc(Cl)cc1,69*,14,13,47,77*,61*,85*,46*,91*,72*
Cc1ccc2nc(-c3ccccc3)cc(C(=O)N3CCc4ccccc4C3)c2c1,72*,5,6,17,-26,-7,68*,2,25,20
CCCCC(=O)NC(=S)NNC(=O)CCc1ccccc1,64*,3,14,19,6,-1,82*,62*,40,35*
S=C(NCCc1ccccc1)N1CCn2cccc2C1c1cccnc1 (stereo unspecified),57*,1,20,13,-6,-9,62*,4,37,27*
CC1Cc2ccccc2N1C(=O)CN1C(=O)NC(C)(c2ccc3c(c2)OCCO3)C1=O (stereo unspecified),53*,0,10,-5,-17,-14,43*,9,4,9
COc1ccc(NC(=O)CSc2nnc(-c3ccccn3)n2N)cc1Cl,44*,4,15,22,-25,-12,61*,2,24,4
C=CCO[C@H]1CN(C(=O)OC)[C@@H](c2ccccc2Br)C[C@H]1OCC=C,0,.,.,-7,.,.,.,.,.,.
COc1cc(C(=O)OCC(=O)Nc2cccc(S(=O)(=O)N3CCCC3)c2)ccc1OCC(C)C,1,1,10,-5,-14,2,.,.,.,.
CN(Cc1ccccc1)S(=O)(=O)c1ccc2[nH]c(=O)ccc2c1,9,-2,10,-6,-11,4,.,.,.,.
SMILES,TAAR1 agonist,NTR1 agonist,OX1R antag-1,TAAR1 antag,OX1R antag-2,CHO parental Ca,TAAR1 ag conf,Ga16 ag counter,TAAR1 desens,Ga16 antag count
COc1cccc(NC(=O)c2nnn(Cc3ccc(Br)cc3F)c2N)c1,59*,2,3,53*,33,21,76*,32*,59*,36*
CCOc1[nH]n(-c2ccccc2)c(=O)c1C=Nc1ccc(OC)cc1,3,3,-11,-1,-28,-15,.,.,.,.
Oc1ccc(/C=N/Nc2ccnc3cc(Cl)ccc23)cc1O,97*,26,5,65*,-11,-7,106*,6,92*,1
Cc1nc2c(C(=O)NCCc3ccccc3Cl)c[nH]n2c(=O)c1Cl,84*,0,10,61*,-16,-4,80*,14*,83*,5
O=C(COC(=O)c1cc(Cl)ccc1O)NCCNC(=O)COC(=O)c1cc(Cl)ccc1O,3,-2,25,7,1,18,.,.,.,.
CC(=O)Nc1ccc(S(=O)(=O)N2CCSC2c2ccccc2)cc1 (stereo unspecified),21,-5,20,0,-13,11,.,.,.,.
Cc1ccccc1C(=O)N[C@H](C(=O)N1CCC[C@H]1C(=O)NCCc1ccccc1Cl)c1ccccc1,53*,.,.,41,.,.,75*,3,79*,11
Cc1ccc(-c2nc3ncccc3o2)cc1NC(=O)c1cc2ccccc2o1,14,4,-2,13,-24,-8,.,.,.,.
O=C(CNC(=O)c1cccc(F)c1)N/N=C/C=C/c1ccccc1,.,1,6,.,-17,-14,.,-1,.,5
OC(COC(c1ccc(Cl)cc1)c1ccc(Cl)cc1)CN1CCc2ccccc2C1 (stereo unspecified),82*,8,-6,25,-41,-20,81*,3,49*,13
